Data taken from PubChem BioAssay.
Active and inactive are the calls of the source.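 The calls were made as follows, unless noted: active = NADPH fluorescence slope more negative than the mean of all samples by about 3 SD, 99.7% confidence; inactive = the rest.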

Tests used:
[1] = inhibitors of TNFa-induced NFkB p65 translocation, primary screen, imaging, HUVEC, MLSMR starter and 10KST1 sets (AID 438;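 active = inhibition above 20% together with a positive visual image hit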;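 also: compound added about 3h40 before a 20 min TNFalpha stimulation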;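 as to inhibition: signal is the nuclear over cytoplasmic p65 intensity ratio per well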); conditions: HUVEC TNFa-induced p65 nuclear translocation; cell count: measured here: nuclei count (cytotoxicity indicator), at 2.08 µM; inhibition: at 2 µM, stronger effect = higher value, 0% TNFa-plus-vehicle, 100% no-TNFa wells
[2] = endothelial E-selectin expression blockers – imaging, HUVEC, immunofluorescence, MLSMR starter and 10KST1 sets, primary screen (AID 487;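 active = visually confirmed hit in the image check and inhibition above 20%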;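 as to inhibition: signal is fraction of cell area covered by stained E-selectin grains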;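 as to nuclei count: 100% = median nuclei count of all wells on the same plate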); conditions: HUVEC TNFalpha-induced E-selectin immunofluorescence imaging, at 2 µM; inhibition: stronger effect = higher value; nuclei count: measured here: cell number, toxicity
[3] = Primary imaging screen for DUSP6 inhibitors that restore phospho-Erk in transfected HeLa cells, chemical complementation (AID 609;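 active = compounds giving at least 50% inhibition in the cell-based MKP-3 phosphatase rescue imaging test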;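 as to inhibition: phospho-Erk level distribution per well compared with pooled transfected vehicle control wells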); conditions: HeLa MKP-3 transfected, phospho-Erk imaging KS statistic, at 10 µM, cells stimulated with TPA for 15 min
[4] = target: Dual specificity protein phosphatase 6 (Homo sapiens) (UniProt Q16828); experiment: as above; conditions: HeLa MKP-3 transfected, phospho-Erk imaging KS statistic; at 10 µM; stronger effect = higher value; cells stimulated with TPA for 15 min
[5] = target: Voltage-gated potassium channel subunit beta-2 (Rattus norvegicus) (UniProt P62483); experiment: inhibitors of rat Kvbeta2 reductase activity – biochemical, NADPH fluorescence, primary screen (AID 622;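 active = fluorescence slope higher than the sample average by over 3 SD, cut at about -0.22 in these data, passing the limit was not always enough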;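 also: slope of raw intensity against log time taken from 70 to 1610 s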); conditions: recombinant KvBeta, 4-cyanobenzaldehyde reduction, at 10 µM, stronger effect = higher value
[6] = target: Voltage-gated potassium channel subunit beta-2 (Rattus norvegicus) (UniProt P62483); experiment: enhancers of rat Kvbeta2 NADPH turnover – biochemical, NADPH fluorescence, primary screen (AID 623); conditions: Recombinant KvBeta, NADPH fluorescence decrease slope, 10 min; at 10 µM; stronger effect = lower value;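 also: fluorescence intensity change per second fitted from 20 to 320 s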
[7] = target: Muscarinic acetylcholine receptor M4 (Homo sapiens) (UniProt P08173); experiment: M4-linked GIRK flux change, two-sided – cell-based, HEK293 M4/GIRK, thallium flux, BTC-AM, M4 allosteric agonist project, primary screen (AID 625;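 active = fluorescence slope after compound addition differing from the mean of all tested samples at 99.7% confidence, mostly higher but some lower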;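 also: thallium influx through GIRK channels coupled to M4 in HEK293 cells with BTC-AM dye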); conditions: at 10 µM, actives lie on both sides
Summary of the method: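 assay system = HEK293 cells with M4 receptor and GIRK channels | medium = pH 7.3 thallium assay buffer | doses = 10 µM final, single point | timing = cells overnight at 37 °C, BTC-AM loading 1 h, reads 2 min total | signal = BTC-AM fluorescence, 1 Hz kinetic reads | read-out = post-addition slope, 15–24 s, of baseline-normalized fluorescence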

[8] = inhibitors of larval lipid processing in zebrafish, primary screen, whole organism, PED6 fluorescence, gall bladder and intestine (AID 686;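 active = a full or partial loss of lipid-probe fluorescence in the fish gall bladder, intestine or both, judged by eye; inactive = no fluorescence loss, or compound toxic to the fish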;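 also: larvae 5 to 7 days old with five fish per well; signal comes from phospholipase A2 cleavage of quenched PED6 carried via bile; overnight exposure to compound and PED6 before scoring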); conditions: Zebrafish larvae PED6 lipid processing, fluorescence scoring; screened at 20 µM (by protocol)
Summary of the method: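 Also added: quenched phospholipase substrate PED6, 100 nM final, ingested by larvae; System: zebrafish larvae, 5-7 d; Quantity: 5 larvae per well; Compound: 20 µM single dose; Schedule: overnight compound and PED6 incubation; Read-out: visual per-well fluorescence inhibition score; Measured by: By-eye fluorescence microscopy; Medium: E3.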

[9] = loss of swimming-algae plug formation – whole organism, Chlamydomonas reinhardtii, WT vs cilia-less mutant, absorbance, 96-well, primary screen (AID 463189;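 active = inhibition at or above 50% relative to wild type and mutant plate controls; inactive = inhibition below 50%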;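 also: 0% = wild type cc124 cells in DMSO and 100% = ciliumless bld1 mutant cells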); conditions: Chlamydomonas reinhardtii gravitaxis, OD600 absorbance, 2 days; at 10 µM; stronger effect = higher value
[10] = measured here: cell density z-score
[11] = measured here: nuclear c-Myc green intensity z-score
[12] = measured here: nuclear pErk red intensity z-score, stronger effect = higher value

Sequence of Voltage-gated potassium channel subunit beta-2 (Rattus norvegicus) (P62483 whole entry, looked up): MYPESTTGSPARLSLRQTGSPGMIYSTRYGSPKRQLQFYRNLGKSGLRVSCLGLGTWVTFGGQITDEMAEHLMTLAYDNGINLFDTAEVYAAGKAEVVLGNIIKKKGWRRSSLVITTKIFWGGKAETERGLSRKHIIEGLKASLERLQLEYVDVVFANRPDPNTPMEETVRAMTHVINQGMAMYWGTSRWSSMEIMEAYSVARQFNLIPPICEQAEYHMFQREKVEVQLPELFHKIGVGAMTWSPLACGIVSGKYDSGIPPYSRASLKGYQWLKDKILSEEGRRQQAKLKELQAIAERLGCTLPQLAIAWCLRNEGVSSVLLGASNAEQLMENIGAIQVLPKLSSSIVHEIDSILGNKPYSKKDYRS
Sequence of Dual specificity protein phosphatase 6 (Homo sapiens) (Q16828 whole entry, looked up): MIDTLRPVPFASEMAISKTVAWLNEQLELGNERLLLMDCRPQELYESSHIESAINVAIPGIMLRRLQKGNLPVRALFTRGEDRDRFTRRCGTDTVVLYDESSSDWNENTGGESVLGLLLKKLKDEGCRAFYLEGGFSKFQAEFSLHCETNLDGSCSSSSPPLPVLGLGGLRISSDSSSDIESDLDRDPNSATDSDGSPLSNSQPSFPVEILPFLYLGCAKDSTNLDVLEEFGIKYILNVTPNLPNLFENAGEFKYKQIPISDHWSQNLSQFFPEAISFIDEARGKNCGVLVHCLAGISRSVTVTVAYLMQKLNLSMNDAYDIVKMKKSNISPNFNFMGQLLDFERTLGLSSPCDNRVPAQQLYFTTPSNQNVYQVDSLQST
Sequence of Muscarinic acetylcholine receptor M4 (Homo sapiens) (P08173 whole entry, looked up): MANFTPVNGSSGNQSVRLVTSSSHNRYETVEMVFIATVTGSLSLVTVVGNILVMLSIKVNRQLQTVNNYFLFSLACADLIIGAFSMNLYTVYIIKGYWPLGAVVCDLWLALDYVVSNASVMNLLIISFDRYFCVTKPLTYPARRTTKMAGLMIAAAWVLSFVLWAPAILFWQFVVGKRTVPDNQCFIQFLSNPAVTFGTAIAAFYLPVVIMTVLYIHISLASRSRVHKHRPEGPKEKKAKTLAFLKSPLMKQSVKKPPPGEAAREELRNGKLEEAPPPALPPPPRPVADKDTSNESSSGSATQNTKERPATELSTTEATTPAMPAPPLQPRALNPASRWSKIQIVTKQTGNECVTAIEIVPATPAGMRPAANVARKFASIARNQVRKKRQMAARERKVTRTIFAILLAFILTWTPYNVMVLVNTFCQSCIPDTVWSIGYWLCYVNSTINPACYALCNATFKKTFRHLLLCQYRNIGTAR

SMILES | cell count [1] | inhibition [1] | inhibition [2] | nuclei count [2] | z-score [3, 10] | z-score [3, 11] | z-score [3, 12] | inhibition [4] | fluorescence slope [5] | NADPH fluorescence slope [6] | fluorescence slope [7] | outcome [8] | inhibition [9]
Cc1ccc(C2CC(c3cccs3)n3nc(N)nc3N2)cc1 (stereo not given) | 390 | -2% (inactive) | -110% (inactive) | 149% | -0.677 | 0.494 | -0.466 | 3.56% (inactive) | -0.429 (inactive) | -0.000111 (inactive) | 0.00581 (inactive) | inactive | 31.5% (inactive)
CCc1ccc(NC(=O)CSC2=C(C#N)C(c3ccc4c(c3)OCO4)CC(=O)N2)cc1 (stereo not given) | 599 | -14% (inactive) | 41.8% (inactive) | 91.1% | 1.39 | -1.52 | -0.214 | 22.7% (inactive) | -0.491 (inactive) | -4.6e-05 (inactive) | 0.00667 (inactive) | inactive | -5% (inactive)
COc1ccc(-n2ncc3c(Nc4cccc(C)c4)ncnc32)cc1 | 629 | -11.3% (inactive) | -122% (inactive) | 182% | 1.43 | 1.07 | -1.65 | 11.4% (inactive) | -0.319 (inactive) | -1.2e-05 (inactive) | 0.00486 (inactive) | inactive | 3.81% (inactive)
COC(=O)/C(C#N)=C1/SC=C(C)N1c1ccccc1 | 611 | 4.9% (inactive) | -42.5% (inactive) | 115% | -0.0327 | -1.23 | -0.208 | -13.3% (inactive) | -0.46 (inactive) | -5.6e-05 (inactive) | 0.00543 (inactive) | inactive | -8.28% (inactive)
CC(=O)Oc1ccc2c(C)cc(=O)[nH]c2c1 | 666 | -2% (inactive) | -13% (inactive) | 99.4% | -0.72 | 0.616 | 0.878 | 5.95% (inactive) | -0.502 (inactive) | -0.000195 (active) | 0.00681 (inactive) | inactive | 22.8% (inactive)
Cc1c(C)[n+](=O)c2c(n1[O-])CCC2 | 529 | -2% (inactive) | -51.7% (inactive) | 103% | -0.661 | -0.154 | 0.608 | 13.9% (inactive) | -0.343 (inactive) | -2.3e-05 (inactive) | 0.00544 (inactive) | inactive | 38.1% (inactive)
COC(=O)c1[nH]c2cc(OC)ccc2c1NC(=O)CN1CCN(c2cccc(C)c2)C(C)C1 (stereo not given) | 670 | 1% (inactive) | -108% (inactive) | 166% | -0.376 | -0.924 | -0.753 | -1.12% (inactive) | -0.429 (inactive) | -3.4e-05 (inactive) | 0.0042 (inactive) | inactive | 4.21% (inactive)
CCCSc1nnc(NC(=O)Nc2ccccc2)s1 | 655 | -20.6% (inactive) | -53.8% (inactive) | 184% | 0.599 | -1.15 | -0.322 | 5.35% (inactive) | -0.484 (inactive) | -5.4e-05 (inactive) | 0.00763 (inactive) | inactive | -6.45% (inactive)
CCOC(=O)c1[nH]c2ccc(F)cc2c1N=C(C)N(CC)CC | 621 | -7.1% (inactive) | -132% (inactive) | 100% | -2.41 | 0.938 | -0.403 | 1.9e-07% (inactive) | -0.497 (inactive) | -8.7e-05 (inactive) | 0.00509 (inactive) | inactive | -19.6% (inactive)
CNc1oc(-c2cccs2)nc1C#N | 683 | -0.7% (inactive) | -2.1% (inactive) | 144% | 0.965 | 0.294 | 0.102 | 1.63% (inactive) | -0.0289 (inactive) | -2.3e-05 (inactive) | 0.00668 (inactive) | inactive | 7.4% (inactive)
